# Assay results taken from ChEMBL document CHEMBL2040794, “Synthesis and structure-activity analysis of new phosphonium salts with potent activity against African trypanosomes” (J Med Chem, 2012).
# Key:
# [1] = tested on: Trypanosoma brucei rhodesiense; test: Antitrypanosomal activity against Trypanosoma brucei rhodesiense STIB900 infected in rat L6 cells after 72 hrs by alamar blue assay; type: functional, organism-based
# L6 = test: Cytotoxicity against rat L6 cells after 72 hrs by alamar blue assay; type: cell-based
# [2] = Selectivity index, ratio of EC50 for rat L6 cells to EC50 for Trypanosoma brucei rhodesiense STIB900; type: toxicity, cell-based; conditions: for Ratio EC50: l6; for selectivity ratio: L6 cells, read-out: Ratio EC50
# Summary of the method: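 Ratio of EC₅₀ in L6 cells to EC₅₀ against T. b. rhodesiense STIB900, both from Alamar blue assays.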
# [3] = tested on: Trypanosoma brucei brucei; test: Antitrypanosomal activity against wild type Trypanosoma brucei brucei Lister 427 after 3 days by alamar blue assay; type: functional, organism-based
# Summary of the method: (§1)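 Bloodstream-form T. b. brucei (wild-type s427; TbAT1-KO, made from s427 by TbAT1 deletion; B48, selected from TbAT1-KO in vitro on pentamidine, lacking functional HAPT1). Cells were exposed to compound for 48 h, then resazurin (Alamar blue) was added for a further 24 h. A single fluorescence reading gave EC50.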
# [4] = tested on: Trypanosoma brucei brucei; test: Antitrypanosomal activity against diminazene aceturate-resistant TbAT1 gene-deficient Trypanosoma brucei brucei AT1-KO after 3 days by alamar blue assay; type: functional, organism-based; summary of the method: as §1
# [5] = tested on: Trypanosoma brucei brucei; test: Resistance factor, ratio of EC50 for diminazene aceturate-resistant TbAT1 gene-deficient Trypanosoma brucei brucei AT1-KO to EC50 for wild type Trypanosoma brucei brucei Lister 427; type: functional
# Summary of the method: (§2)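 Resistance factor is the EC50 in the resistant line (TbAT1-KO or B48) divided by the EC50 in wild-type s427. […] Resistant and wild-type EC50s were compared by Student t-test.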
# [6] = tested on: Trypanosoma brucei brucei; test: Antitrypanosomal activity against diminazene-, pentamidine-, and melaminophenyl arsenical-resistant HAPT1-deficient Trypanosoma brucei brucei B48 after 3 days by alamar blue assay; type: functional, organism-based; summary of the method: as §1
# [7] = tested on: Trypanosoma brucei brucei; test: Resistance factor, ratio of EC50 for diminazene-, pentamidine-, and melaminophenyl arsenical-resistant HAPT1-deficient Trypanosoma brucei brucei B48 to EC50 for wild type Trypanosoma brucei brucei Lister 427; type: functional; summary of the method: as §2
# [8] = Selectivity index, ratio of EC50 for human HEK cells to EC50 for wild type Trypanosoma brucei brucei Lister 427; type: toxicity, cell-based, HEK293; conditions: for Ratio EC50: hek293; for selectivity ratio: HEK cells, read-out: Ratio EC50
# Summary of the method: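 Ratio of EC₅₀ in HEK cells to EC₅₀ in wild-type T. b. brucei s427, both from resazurin assays.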
# [9] = Inhibition of Trypanosoma brucei brucei LAPT1 assessed as [3H]-pentamidine uptake after 120 secs by scintillation counting
# Summary of the method: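 LAPT1 transport: late-log trypanosomes from HMI-9/10% FBS culture washed into pH 7.3 HEPES-bicarbonate-glucose buffer; 1 μM final [³H]-pentamidine uptake over 120 s with competitor. Uptake terminated with 2 mM ice-cold pentamidine and oil centrifugation; counted by scintillation, Ki from sigmoid curves; triplicate, at least three separate occasions.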
# [10] = Cytotoxicity against human HEK cells after 3 days by alamar blue assay; type: cell-based, HEK293
# Summary of the method: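 Human embryonic kidney cells tested by resazurin (Alamar blue) assay: 48 h with compound, then 24 h more after dye addition, single reading; EC₅₀ derived.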
# [11] = Trypanosoma brucei, STIB900, 72 h
# [12] = Trypanosoma brucei, Lister 427, 72 h
# [13] = Trypanosoma brucei, AT1-KO, 72 h
Compound,EC50 [1],EC50 (L6; l6),Ratio EC50 [2],EC50 [3],EC50 [4],Ratio EC50 [5],EC50 [6],Ratio EC50 [7],Ratio EC50 [8],Ki [9],"EC50 [1, 11]","EC50 (L6; Rattus norvegicus, L6, 72 h)",selectivity ratio [2],"EC50 [3, 12]","EC50 [4, 13]","EC50 ([6]; Trypanosoma brucei, B48, 72 h)","EC50 ([10]; Homo sapiens, HEK293, 72 h)",selectivity ratio [8],EC50 ([10]; hek293)
Cc1ccc(C[P+](c2ccccc2)(c2ccccc2)c2ccccc2)cc1.[Br-],364 nM,12900 nM,35.5,43 nM,33 nM,0.8,22 nM,0.5,> 7000,25000 nM,,,,,,,,,
O=C(c1ccc(C[P+](c2ccccc2)(c2ccccc2)C2CCCCC2)cc1)c1ccc(C[P+](c2ccccc2)(c2ccccc2)C2CCCCC2)cc1.[Br-].[Br-],,,,,,1.4,,1.1,,19000 nM,430 nM,65800 nM,155,300 nM,410 nM,330 nM,> 300000 nM,> 1000,
CCCCCC[P+](CCCCCC)(CCCCCC)Cc1ccc(C(=O)c2ccc(C[P+](CCCCCC)(CCCCCC)CCCCCC)cc2)cc1.[Br-].[Br-],,,,,,1.2,,0.9,,25000 nM,112 nM,1110 nM,10,38 nM,47 nM,35 nM,16600 nM,438,
Cc1ccc([P+](Cc2ccc(Cc3ccc(C[P+](c4ccccc4)(c4ccccc4)c4ccc(C)cc4)cc3)cc2)(c2ccccc2)c2ccccc2)cc1.[Br-].[Br-],,,,,,0.8,,0.7,,20000 nM,200 nM,4470 nM,22,240 nM,190 nM,180 nM,> 300000 nM,> 1250,
O=C(c1ccc(C[P+](c2ccccc2)(c2ccccc2)c2ccccc2)cc1)c1ccc(C[P+](c2ccccc2)(c2ccccc2)c2ccccc2)cc1.[Br-].[Br-],,,,,,1.5,,1.6,,49000 nM,260 nM,73300 nM,282,240 nM,360 nM,380 nM,> 300000 nM,> 1250,
Cc1ccc([P+](CCc2ccc(CCCc3ccc(CC[P+](c4ccc(C)cc4)(c4ccc(C)cc4)c4ccc(C)cc4)cc3)cc2)(c2ccc(C)cc2)c2ccc(C)cc2)cc1.[Cl-].[Cl-],,,,,,0.6,,0.6,,,73 nM,645 nM,8.8,77 nM,43 nM,48 nM,5600 nM,73,
Cc1ccc([P+](Cc2ccc(Oc3ccc(C[P+](c4ccccc4)(c4ccccc4)c4ccc(C)cc4)cc3)cc2)(c2ccccc2)c2ccccc2)cc1.[Br-].[Br-],,,,,,0.9,,0.8,,,142 nM,3340 nM,23,82 nM,77 nM,64 nM,240000 nM,2930,
Cc1ccc(C[P+](c2ccccc2)(c2ccccc2)c2ccccc2)cc1.[Cl-],,,,,,1,,1,,,216 nM,10400 nM,48,23 nM,24 nM,23 nM,> 300000 nM,> 12500,
CCC[P+](Cc1ccc(Oc2ccc(C[P+](CCC)(c3ccccc3)c3ccccc3)cc2)cc1)(c1ccccc1)c1ccccc1.[Br-].[Br-],,,,,,1.1,,1.2,,,567 nM,2900 nM,5,250 nM,280 nM,300 nM,233000 nM,914,
Cc1ccc([P+](Cc2ccc(C(=O)c3ccccc3)cc2)(c2ccc(C)cc2)c2ccc(C)cc2)cc1.[Br-],,,,,,0.2,,0.2,,,81 nM,1350 nM,16.7,64 nM,12 nM,11 nM,32500 nM,505,
Cc1ccc([P+](Cc2ccc(CCc3ccc(C[P+](c4ccc(C)cc4)(c4ccc(C)cc4)c4ccc(C)cc4)cc3)cc2)(c2ccc(C)cc2)c2ccc(C)cc2)cc1.[Cl-].[Cl-],50 nM,1690 nM,33.8,58 nM,30 nM,0.5,45 nM,0.8,404,,,,,,,,,,23300 nM
Cc1ccc([P+](Cc2ccc(Cc3ccc(C[P+](c4ccc(C)cc4)(c4ccc(C)cc4)c4ccc(C)cc4)cc3)cc2)(c2ccc(C)cc2)c2ccc(C)cc2)cc1.[Br-].[Br-],,,,,,1,,0.9,,,99 nM,2330 nM,24,80 nM,80 nM,74 nM,233000 nM,2900,
C[P+](C)(Cc1ccc(CCc2ccc(C[P+](C)(C)c3ccccc3)cc2)cc1)c1ccccc1.[Br-].[Br-],,,,,,1,,0.5,,,1200 nM,48600 nM,40,2590 nM,2620 nM,1800 nM,> 300000 nM,> 110,
COc1ccccc1[P+](Cc1ccc(C(=O)c2ccc(C[P+](c3ccccc3OC)(c3ccccc3OC)c3ccccc3OC)cc2)cc1)(c1ccccc1OC)c1ccccc1OC.[Br-].[Br-],,,,,,1.5,,0.7,,,200 nM,9000 nM,45,110 nM,160 nM,80 nM,131000 nM,1180,
Cc1ccc([P+](Cc2ccc(C(=O)c3ccc(C[P+](c4ccc(C)cc4)(c4ccc(C)cc4)c4ccc(C)cc4)cc3)cc2)(c2ccc(C)cc2)c2ccc(C)cc2)cc1.[Cl-].[Cl-],84 nM,1220 nM,14.5,94 nM,65 nM,0.7,73 nM,0.8,254,,,,,,,,,,24000 nM
